Data as given in paper PMC8281356 (Chemical biology & drug design, 2021).

Assays:
[1] = molecular target: T1, ovine COX-1 (Ovis aries, UniProt P05979); assay: COX fluorescent inhibitor screening kit; type: biochemical
T1 sequence (P05979 25-600): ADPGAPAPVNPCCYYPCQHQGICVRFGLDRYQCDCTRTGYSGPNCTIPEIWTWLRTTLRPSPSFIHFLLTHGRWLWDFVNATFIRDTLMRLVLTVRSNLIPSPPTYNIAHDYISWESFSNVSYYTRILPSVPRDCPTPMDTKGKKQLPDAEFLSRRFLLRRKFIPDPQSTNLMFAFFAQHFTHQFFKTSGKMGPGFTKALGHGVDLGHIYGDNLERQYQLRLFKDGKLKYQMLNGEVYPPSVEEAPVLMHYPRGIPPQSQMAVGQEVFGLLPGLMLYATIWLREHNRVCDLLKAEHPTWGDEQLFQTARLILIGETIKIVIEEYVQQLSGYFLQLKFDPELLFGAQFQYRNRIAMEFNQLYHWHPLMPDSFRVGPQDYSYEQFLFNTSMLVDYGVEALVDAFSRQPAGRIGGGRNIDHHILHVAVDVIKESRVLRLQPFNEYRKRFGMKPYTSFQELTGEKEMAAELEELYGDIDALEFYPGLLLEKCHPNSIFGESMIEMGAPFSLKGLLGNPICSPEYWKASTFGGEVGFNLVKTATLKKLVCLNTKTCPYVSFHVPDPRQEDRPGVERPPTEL
Summary of the method: (§1)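 Ovine COX-1 or human recombinant COX-2 with heme and ADHP in 100 mM Tris-HCl, pH 8.0. Test compound from 10 mM DMSO stock, final 2.5–100 μM. Arachidonic acid starts the reaction, 2 min at room temperature. Resorufin read at ex 535/em 590 nm. Percent inhibition vs no-inhibitor control; IC50 from concentration–inhibition curve, triplicate determinations.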

[2] = molecular target: T2, human recombinant COX-2 (Homo sapiens, UniProt P35354); assay: COX fluorescent inhibitor screening kit; type: biochemical
T2 sequence (P35354 18-604): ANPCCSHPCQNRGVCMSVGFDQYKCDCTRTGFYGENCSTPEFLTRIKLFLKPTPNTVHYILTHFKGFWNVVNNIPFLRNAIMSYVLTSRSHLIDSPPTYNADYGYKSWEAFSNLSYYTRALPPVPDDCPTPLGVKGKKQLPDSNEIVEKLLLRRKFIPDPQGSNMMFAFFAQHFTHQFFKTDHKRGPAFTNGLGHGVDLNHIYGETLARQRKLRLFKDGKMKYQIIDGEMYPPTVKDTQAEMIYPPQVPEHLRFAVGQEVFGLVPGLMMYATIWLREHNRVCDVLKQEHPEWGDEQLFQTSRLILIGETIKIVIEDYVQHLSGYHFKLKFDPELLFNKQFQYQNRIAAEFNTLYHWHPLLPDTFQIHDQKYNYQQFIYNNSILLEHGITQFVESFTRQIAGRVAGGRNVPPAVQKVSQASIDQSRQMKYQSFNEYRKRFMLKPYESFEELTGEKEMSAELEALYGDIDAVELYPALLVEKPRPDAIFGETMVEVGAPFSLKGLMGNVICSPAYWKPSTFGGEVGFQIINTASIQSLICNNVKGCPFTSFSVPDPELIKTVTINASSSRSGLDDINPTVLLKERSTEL
Summary of the method: as §1

Row | SMILES | IC50 [1] [µM] | IC50 [2] [µM]
1 | CC(=O)OC[C@H]1O[C@@H](OC(C)=O)[C@H](NC(=O)Cc2ccccc2Nc2c(Cl)cccc2Cl)[C@@H](OC(C)=O)[C@@H]1OC(C)=O [compound 3] | 25.5 | < 2.5
2 | CC(=O)OC[C@H]1O[C@@H](OC(C)=O)[C@H](NC(=O)c2ccccc2Nc2cccc(C)c2C)[C@@H](OC(C)=O)[C@@H]1OC(C)=O [compound 5, 1,3,4,6-Tetra-O-acetyl-2-deoxy-2-(2-((2,3-dimethylphenyl)amino)benzamido)-β-D-glucopyranose] | < 2.5 | > 100
3 | COc1ccc2c(c1)c(CC(=O)N[C@H]1[C@H](OC(C)=O)O[C@H](COC(C)=O)[C@@H](OC(C)=O)[C@@H]1OC(C)=O)c(C)n2C(=O)c1ccc(Cl)cc1 [compound 4] | 24.9 | 33.6
